Data published in ChEMBL document CHEMBL1629492 (Eur J Med Chem, 2010).

Key:
[1] = molecular target: T1, Alpha-1B adrenergic receptor (Rattus norvegicus) (UniProt P15823); experiment: Antagonist activity at Alpha-1B adrenoceptor in Wistar rat spleen assessed as phenylephrine induced contractions after 30 mins; type: functional, tissue-based
T1 sequence (whole entry): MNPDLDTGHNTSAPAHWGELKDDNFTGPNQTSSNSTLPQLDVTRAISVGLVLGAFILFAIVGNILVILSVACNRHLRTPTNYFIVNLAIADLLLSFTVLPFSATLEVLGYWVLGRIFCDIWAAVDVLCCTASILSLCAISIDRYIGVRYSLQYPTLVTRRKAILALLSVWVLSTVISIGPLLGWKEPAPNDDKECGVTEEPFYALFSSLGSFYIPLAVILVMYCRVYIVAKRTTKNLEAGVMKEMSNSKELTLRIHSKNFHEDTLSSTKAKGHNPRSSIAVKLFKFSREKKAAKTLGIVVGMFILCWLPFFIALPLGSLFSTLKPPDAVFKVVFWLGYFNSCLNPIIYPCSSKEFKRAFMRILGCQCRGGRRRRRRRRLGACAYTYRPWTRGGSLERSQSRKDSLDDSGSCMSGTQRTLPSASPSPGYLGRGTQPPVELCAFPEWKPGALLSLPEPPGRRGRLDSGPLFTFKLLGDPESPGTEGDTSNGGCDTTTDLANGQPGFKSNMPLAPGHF
Method in brief: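 Spleen strips from male Wistar rats (275–300 g) were set up in a 20 mL bath of physiological salt solution (pH 7.4, 37 °C, 95% O2/5% CO2) under 1 g tension and equilibrated 2 h. Two cumulative phenylephrine curves were run, each followed by 30 min washing, then 30 min incubation with vehicle or antagonist before a third curve. Values are Schild pA2, or pKB where slopes were nonparallel; 4–6 experiments.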

[2] = molecular target: T2, Alpha-1A adrenergic receptor (Rattus norvegicus) (UniProt P43140); experiment: Antagonist activity at alpha1A adrenoceptor in Wistar rat vas deferens assessed as noradrenaline induced contractions after 30 mins; type: functional, tissue-based
T2 sequence (whole entry): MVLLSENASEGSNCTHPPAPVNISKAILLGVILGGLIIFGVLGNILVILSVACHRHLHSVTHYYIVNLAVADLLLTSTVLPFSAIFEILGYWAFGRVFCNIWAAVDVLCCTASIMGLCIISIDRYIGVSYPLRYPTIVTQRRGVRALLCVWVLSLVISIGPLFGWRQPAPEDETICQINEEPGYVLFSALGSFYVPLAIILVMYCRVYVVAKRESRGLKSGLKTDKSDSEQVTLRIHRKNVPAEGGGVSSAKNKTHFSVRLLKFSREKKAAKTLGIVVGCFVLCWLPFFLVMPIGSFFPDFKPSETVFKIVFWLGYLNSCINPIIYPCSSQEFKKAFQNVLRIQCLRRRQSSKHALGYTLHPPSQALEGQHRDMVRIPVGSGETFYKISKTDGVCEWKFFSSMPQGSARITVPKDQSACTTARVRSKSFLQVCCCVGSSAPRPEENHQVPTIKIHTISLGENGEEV
Method in brief: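 Prostatic portions (2 cm) of vas deferens from male Wistar rats (275–300 g) were held under 0.35 g tension in Tyrode solution at 37 °C with cocaine present. Tissues were equilibrated 45 min, primed twice with noradrenaline, then given a cumulative isotonic noradrenaline curve.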

[3] = molecular target: T3, Alpha-1D adrenergic receptor (Homo sapiens, UniProt P25100); experiment: Displacement of [3H]prazosin from human Alpha-1D adrenoceptor expressed in CHO cells; type: cell-based
T3 sequence (P25100 whole entry): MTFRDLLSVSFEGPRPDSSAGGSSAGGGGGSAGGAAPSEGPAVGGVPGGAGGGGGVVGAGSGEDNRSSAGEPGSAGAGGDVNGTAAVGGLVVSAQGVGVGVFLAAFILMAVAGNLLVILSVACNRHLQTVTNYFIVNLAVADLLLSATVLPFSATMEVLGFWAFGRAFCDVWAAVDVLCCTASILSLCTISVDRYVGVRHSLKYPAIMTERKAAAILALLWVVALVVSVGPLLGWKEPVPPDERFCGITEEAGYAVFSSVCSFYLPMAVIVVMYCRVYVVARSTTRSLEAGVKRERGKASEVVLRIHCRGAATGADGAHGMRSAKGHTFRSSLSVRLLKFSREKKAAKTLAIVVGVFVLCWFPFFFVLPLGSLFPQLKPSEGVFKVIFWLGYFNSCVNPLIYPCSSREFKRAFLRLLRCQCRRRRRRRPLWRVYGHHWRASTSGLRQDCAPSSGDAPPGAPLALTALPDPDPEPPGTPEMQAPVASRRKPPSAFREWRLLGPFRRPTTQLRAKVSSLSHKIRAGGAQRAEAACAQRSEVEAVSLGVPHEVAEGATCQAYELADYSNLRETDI
Method in brief: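 Membranes ([…], as printed) from CHO cells stably expressing the cloned human α1d subtype were incubated with 0.1–0.4 nM [³H]prazosin and competing drug (1 pM upward) in 50 mM Tris-HCl, pH 7.4, for 30 min at 25 °C. Phentolamine defined non-specific binding. IC50 was converted to Ki by Cheng–Prusoff. Reported as pKi from 2–3 triplicate experiments.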

[4] = molecular target: T4, Alpha-1B adrenergic receptor (Homo sapiens, UniProt P35368); experiment: Displacement of [3H]prazosin from human Alpha-1B adrenoceptor expressed in CHO cells; type: cell-based
T4 sequence (P35368 whole entry): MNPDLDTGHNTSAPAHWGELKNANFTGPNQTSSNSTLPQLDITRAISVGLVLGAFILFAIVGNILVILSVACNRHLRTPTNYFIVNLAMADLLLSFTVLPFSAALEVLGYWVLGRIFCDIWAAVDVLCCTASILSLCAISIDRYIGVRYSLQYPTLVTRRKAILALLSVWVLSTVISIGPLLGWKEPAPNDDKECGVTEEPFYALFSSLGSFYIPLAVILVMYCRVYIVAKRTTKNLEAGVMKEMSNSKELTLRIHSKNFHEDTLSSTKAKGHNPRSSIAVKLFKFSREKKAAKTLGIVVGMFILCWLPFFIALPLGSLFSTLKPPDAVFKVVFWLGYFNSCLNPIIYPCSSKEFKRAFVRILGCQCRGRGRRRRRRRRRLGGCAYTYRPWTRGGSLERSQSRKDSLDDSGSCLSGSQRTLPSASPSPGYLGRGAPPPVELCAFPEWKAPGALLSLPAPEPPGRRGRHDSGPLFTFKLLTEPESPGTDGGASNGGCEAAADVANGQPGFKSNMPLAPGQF
Method in brief: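 Membranes ([…], as printed) from CHO cells stably expressing the cloned human α1b subtype were incubated with 0.1–0.4 nM [³H]prazosin and competitor (1 pM up to the top concentration) in 50 mM Tris-HCl, pH 7.4, for 30 min at 25 °C. Non-specific binding was defined with phentolamine, and incubations ended by filtration. Ki was derived from IC50 by Cheng–Prusoff. Reported as pKi from 2–3 triplicate experiments.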

[5] = molecular target: T5, Alpha-1D adrenergic receptor (Rattus norvegicus) (UniProt P23944); conditions: Wistar, Thoracic aorta
T5 sequence (whole entry): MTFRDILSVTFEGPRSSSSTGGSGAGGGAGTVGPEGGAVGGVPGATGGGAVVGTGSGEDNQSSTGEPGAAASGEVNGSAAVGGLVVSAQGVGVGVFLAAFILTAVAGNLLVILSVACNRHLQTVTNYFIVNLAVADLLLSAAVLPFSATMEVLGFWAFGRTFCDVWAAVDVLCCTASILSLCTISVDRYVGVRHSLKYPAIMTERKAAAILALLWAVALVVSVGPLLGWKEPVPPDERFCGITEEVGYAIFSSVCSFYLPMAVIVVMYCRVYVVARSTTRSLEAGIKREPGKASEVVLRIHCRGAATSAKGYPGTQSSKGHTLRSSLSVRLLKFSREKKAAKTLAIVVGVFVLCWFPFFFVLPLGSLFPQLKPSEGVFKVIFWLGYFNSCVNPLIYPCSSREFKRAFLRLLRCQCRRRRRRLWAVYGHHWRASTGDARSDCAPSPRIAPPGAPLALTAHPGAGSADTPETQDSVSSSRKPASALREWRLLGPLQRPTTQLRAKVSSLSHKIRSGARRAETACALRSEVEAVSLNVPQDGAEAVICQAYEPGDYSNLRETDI

CCOc1ccccc1OCCN[C@H](C)Cc1ccc(OC)c(S(N)(=O)=O)c1 [TAMSULOSIN]
pKb [1]: 9.3
pKb [2]: 9.46
Ki [3]: 0.1 nM
Ki [4]: 0.631 nM
pKb [5]: 10
